# Results pooled from the literature.
# Protocols differ between the studies behind these lines.
# Target: Cyclin-dependent kinase-like 3 (CDKL3, Homo sapiens, UniProt Q8IVW4)
SMILES,observed,technique,concentration,remaining binding [%]
CCN1CCN(Cc2ccc(C(=O)Nc3ccc(C)c(Oc4ccc5c(c4)CC(=O)N5)c3)cc2C(F)(F)F)CC1,binding,competition with immobilised ligand,1 µM,86
c1cncc(-c2cccc(Nc3nccc(NC4CCCCC4)n3)c2)c1,binding,competition with immobilised ligand,10 µM,100
COc1ccnn2ncc(-c3ccnc(N(C)C)n3)c12,binding,,1 µM,94
Cc1cc(NC(=O)c2cccc(S(F)(F)(F)(F)F)c2)cc(-n2ccn3nc(-c4cccnc4)cc23)c1,cell-free assay,competition with immobilised ligand,1 µM,100
O=C(c1ccc(Nc2ncc(Cl)c(-c3ccc(Cl)s3)n2)cc1)N1CCC(N2CCCC2)CC1,binding,competition with immobilised ligand,1 µM,39
CN(c1ccnc(CNc2nc(Nc3ccc4c(c3)CC(=O)N4)ncc2C(F)(F)F)n1)S(C)(=O)=O,cell-free assay,competition with immobilised ligand,1 µM,78
O=C(c1ccc(Nc2ncc(Cl)c(-c3cc4ccccc4s3)n2)cc1)N1CCC(N2CCCC2)CC1,binding,competition with immobilised ligand,1 µM,47
c1cnn2ncc(-c3ccnc(N4CCC45COC5)n3)c2c1,binding,,1 µM,93
O=C(NCCCN1CCOCC1)c1ccc(Nc2ncc(Cl)c(-c3ccc(Cl)s3)n2)cc1,binding,competition with immobilised ligand,1 µM,86
Cn1nc(C(=O)NCc2ccc(C(=O)O)cc2)cc1-c1ccc2[nH]ccc2c1,cell-free assay,competition with immobilised ligand,0.1 µM,100
O=C(Nc1c[nH]nc1C(=O)NC1CCNCC1)c1cc(F)cc(F)c1,binding,competition with immobilised ligand,1 µM,100
N[C@@H]1CCN(c2nccc(-c3cnn4ncccc34)n2)C1,binding,,1 µM,80
CNCc1ccccc1-c1csc([C@H](C)Nc2nc(C)nc3cc(OC)c(OC)cc23)c1,cell-free assay,competition with immobilised ligand,1 µM,97
F[C@@H]1CCN(c2nccc(-c3cnn4ncccc34)n2)C1,binding,,1 µM,100
CS(=O)(=O)NCC[C@H](NC(=O)c1cncc2c1cnn2-c1ccc(F)cc1)c1ccnc(S(C)(=O)=O)c1,binding,competition with immobilised ligand,1 µM,99
COc1cnc(Nc2cccc(S(N)(=O)=O)c2)nc1N1CCN(c2ccccc2)C(=O)C1,binding,competition with immobilised ligand,1 µM,99
C[C@@H](c1ccc(-n2cnc3c(N)ncnc32)cc1)N1CCc2nn(C)c(Cc3ccccc3)c2C1=O,binding,competition with immobilised ligand,0.1 µM,95
C[C@H]1CCN(c2nccc(-c3cnn4ncccc34)n2)C1,binding,,1 µM,85
CN(C)CC#Cc1ccc(OCCCc2sc(N3CCc4cccc(C(=O)Nc5nc6ccccc6s5)c4C3)nc2C(=O)O)c(F)c1,cell-free assay,competition with immobilised ligand,1 µM,100
CNC(=O)[C@@H]1CC[C@@H](n2c(-c3ccc4cnccc4c3)nc3ccc(C(=O)NCc4cccc(C(N)=O)c4)cc32)C1,binding,competition with immobilised ligand,1 µM,96
